Screens: PubChem BioAssay, SRMLSC
PostGolgi yeast – growth inhibition of a yeast mutant, post-Golgi transport screen; post-Golgi transport phenotypic cell assay; inhibition, % at 10 µM; hit rate 0.9% among 98,000;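 also: yeast cells grown in 1536-well plates; yeast grown about 18 h at 30C before absorbance read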
PostGolgi ctrl – yeast control strain growth, post-Golgi counter-screen. efflux-deficient yeast background strain, growth absorbance A615, 16 h. inhibition, % at 10 µM. hit rate 5% among 98,000
Ecoli WT expand – blocks growth of wild type E. coli BW25113 | OD600 absorbance | growth inhibition, % at 100 µM | hit rate 0.15% among 98,000;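 active = growth inhibition above about 50% at one test dose, limit read from the data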;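 also: growth measured after 20 h incubation at 37 °C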
Ecoli tolC – growth inhibitors of E. coli BW25113 tolC mutant. OD615. growth inhibition, % at 10 µM (by protocol). hit rate 2.2% among 65,000;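 active = growth inhibition at or above a cutoff equal to the mean over every tested compound plus 3 SD, cut at about 60% in these data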;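 also: growth measured after 20 h incubation at 37 °C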
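Test system – E. coli BW25113 ΔtolC::kan, tolC deletion mutant strain · Detection – OD at 615 nm · Buffer or medium – LB with kanamycin 50 µg/mL · Times – 20 h compound exposure of bacteria at 37 °C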
Numbers without * were called inactive. Rows were chosen to be rich in hits. Some 6.3% of all compounds tested hit in one or more screens of this group. Rule as the data show it, unless noted: active = inhibition above about 30%; inactive = the rest.

Screening Cc1ccc2[nH]c3c(N4CCc5ccccc5C4)ncnc3c2c1 returned PostGolgi yeast -40, PostGolgi ctrl 43* and Ecoli WT expand -10.
`CN(Cc1ccccc1)C1CC(=O)N(c2ccc(C(=O)O)cc2)C1=O` (stereo unspecified) gave PostGolgi yeast -2, PostGolgi ctrl 42*, Ecoli WT expand -6 and Ecoli tolC -12.
`CCOC(=O)C1CCCN(S(=O)(=O)c2ccc(Br)s2)C1` (stereo unspecified) gave PostGolgi yeast 4, PostGolgi ctrl 13, Ecoli WT expand -1 and Ecoli tolC 28.
For CC1CCc2c(C(=O)N3CCN(S(=O)(=O)c4cccs4)CC3)csc2C1 (stereo unspecified) the results were PostGolgi yeast -11, PostGolgi ctrl 24, Ecoli WT expand -14 and Ecoli tolC 5.
Screening FC(F)(F)c1nc2ccccc2nc1N/N=C/c1c(Cl)cccc1Cl returned PostGolgi yeast -3, PostGolgi ctrl 3 and Ecoli WT expand -7.
For Cc1cc(NC(=O)CCC(=O)N(c2ccc(F)cc2)C2(C(=O)NC3CCCCC3)CCCC2)no1 the results were PostGolgi yeast 6, PostGolgi ctrl 39*, Ecoli WT expand 9 and Ecoli tolC 31.
Screening CCOc1cccc(-c2nnc3n2N=C(c2cc(OC)ccc2OC)CS3)c1 returned PostGolgi yeast -1, PostGolgi ctrl 58*, Ecoli WT expand 3 and Ecoli tolC 22.
Screening CCOc1ccc(NC(=O)CSC(N)=O)cc1 returned PostGolgi yeast -8, PostGolgi ctrl -10, Ecoli WT expand 3 and Ecoli tolC -9.
Screening Cc1ccc(Oc2ccc(-c3nc(N)nc(N)n3)cc2)cc1C returned PostGolgi yeast -2, PostGolgi ctrl 50* and Ecoli WT expand -5.
Screening CCCCNC(=O)CSc1nnc(-c2c[nH]c3ccccc23)n1CC1CCCO1 (stereo unspecified) returned PostGolgi yeast 2, PostGolgi ctrl 10 and Ecoli WT expand 1.
Screening COc1cc(S(=O)(=O)NCc2ccccc2)ccc1F returned PostGolgi yeast 2, PostGolgi ctrl 13, Ecoli WT expand 9 and Ecoli tolC 11.
Screening CCc1ccc(CNC(=O)CN2C(=O)COc3ccccc32)cc1 returned PostGolgi yeast 3, PostGolgi ctrl 10, Ecoli WT expand -7 and Ecoli tolC 6.
For CCOC(=O)c1ccc(COC(=O)c2cc3ccccc3oc2=O)o1 the results were PostGolgi yeast -10, PostGolgi ctrl 4, Ecoli WT expand 9 and Ecoli tolC -15.
`COc1ccc(OC)c(-c2cc(C(=O)NCCN3CCOCC3)no2)c1` gave PostGolgi yeast 2, PostGolgi ctrl 0, Ecoli WT expand 3 and Ecoli tolC -20.
Cc1ccc(C(=O)Nc2ccc(S(=O)(=O)N3CCc4ccccc4C3)cc2)o1 was read as PostGolgi yeast 1, PostGolgi ctrl 48*, Ecoli WT expand -5 and Ecoli tolC 51.
Cc1ccc(/C=C/c2ccc(=O)n(Cc3ccccc3Cl)n2)cc1 was read as PostGolgi yeast -5, PostGolgi ctrl 42* and Ecoli WT expand -5.
Screening Cc1cc(C)cc(OCC(=O)N2CCCCCC2)c1 returned PostGolgi yeast -11, PostGolgi ctrl 34*, Ecoli WT expand 12 and Ecoli tolC -4.
`O=C1COc2ccc(C(=O)c3ccccc3C(=O)NCc3ccccc3)cc2N1` gave PostGolgi yeast -3, PostGolgi ctrl 8 and Ecoli WT expand 9.
`O=C(Nc1ccc(Cn2cccn2)cc1)c1ccc(COc2ccccc2Br)cc1` gave PostGolgi yeast -8, PostGolgi ctrl 32* and Ecoli WT expand -14.
`Cc1cnnn1-c1ccc(C(=O)CCl)cc1` gave PostGolgi yeast 9, PostGolgi ctrl 6 and Ecoli WT expand 98*.
`COc1ccc(S(=O)(=O)n2cnc3cc(C)c(C)cc32)cc1` gave PostGolgi yeast -6, PostGolgi ctrl 5, Ecoli WT expand 12 and Ecoli tolC 47.
Screening Oc1ccc(-c2[nH]ncc2-c2cccc3cccnc23)c(O)c1 returned PostGolgi yeast 16, PostGolgi ctrl 10, Ecoli WT expand 13 and Ecoli tolC -4.
Screening CCOc1ccc2nc(NCCNC(=O)Nc3ccccc3)c(C#N)cc2c1 returned PostGolgi yeast -1, PostGolgi ctrl -1, Ecoli WT expand -6 and Ecoli tolC 9.
CCc1cc(/C(Cc2ccc3ccccc3n2)=N\O)c(O)cc1O was read as PostGolgi yeast -4, PostGolgi ctrl 13, Ecoli WT expand 17 and Ecoli tolC 97*.
COc1ccc2[nH]c3c(=O)n(CCCCC(=O)NCCN4CCCC4)c(=S)[nH]c3c2c1 was read as PostGolgi yeast 5, PostGolgi ctrl 7, Ecoli WT expand 2 and Ecoli tolC 61*.
`O=C1CCCC2=C1C1(CCCCC1)N=C(Nc1nc3ccccc3s1)N2` gave PostGolgi yeast 2, PostGolgi ctrl 33*, Ecoli WT expand -19 and Ecoli tolC -18.
Screening CN=C(Nc1ccccc1)SC1CC(=O)N(c2ccc(C(=O)OC)cc2)C1=O (stereo unspecified) returned PostGolgi yeast 5, PostGolgi ctrl 37* and Ecoli WT expand -7.
Cc1ccc(C)c(N2CCN(c3ncnc4c3cnn4-c3ccccc3)CC2)c1 was read as PostGolgi yeast -4, PostGolgi ctrl 10, Ecoli WT expand 1 and Ecoli tolC 21.
For O=c1c2cc(Br)ccc2nc(-c2cccc(C(F)(F)F)c2)n1O the results were PostGolgi yeast 3, PostGolgi ctrl 7 and Ecoli WT expand 63*.
`COc1cc2[nH]c(=S)n(NC(=O)CC(C)C)c(=O)c2cc1OC` gave PostGolgi yeast 1, PostGolgi ctrl 13, Ecoli WT expand -4 and Ecoli tolC -3.
CCc1ccc(S(=O)(=O)NCc2csc(-c3ccccc3)n2)s1 was read as PostGolgi yeast 15, PostGolgi ctrl 36*, Ecoli WT expand -12 and Ecoli tolC 46.
CCC(=O)c1cn(CC(=O)NCc2cccnc2)c2ccccc12 was read as PostGolgi yeast -1, PostGolgi ctrl 8, Ecoli WT expand 5 and Ecoli tolC -1.
For CC(C)CCn1cnc2c(cnn2-c2ccc(Cl)cc2)c1=O the results were PostGolgi yeast -4, PostGolgi ctrl 3, Ecoli WT expand 1 and Ecoli tolC -3.
For COC(=O)CC1C(=O)NCCN1C(=O)NC1CCCCC1 (stereo unspecified) the results were PostGolgi yeast -2, PostGolgi ctrl 1, Ecoli WT expand -3 and Ecoli tolC -23.
Screening Cc1c(OCc2ccccc2)c(=O)ccn1Cc1ccc(Cl)cc1 returned PostGolgi yeast -2, PostGolgi ctrl 43* and Ecoli WT expand -2.
`Cn1c(NC(=O)c2ccccc2)c(-c2cccs2)c(=O)c2ccccc21` gave PostGolgi yeast 0, PostGolgi ctrl 25 and Ecoli WT expand -7.
`Nc1ncncc1-c1ccc([N+](=O)[O-])cc1` gave PostGolgi yeast 2, PostGolgi ctrl 8 and Ecoli WT expand 78*.
